ChEMBL document CHEMBL4808175 (J Med Chem, 2021)

How the values were obtained:
[1] = target: T1, cGMP-specific 3',5'-cyclic phosphodiesterase (Homo sapiens, UniProt O76074); assay: Inhibition of PDE5A in HEK293 cells stably transfected with cGMP biosensor assessed as increase in SNP-induced intracellular cGMP level measured after 90 mins by luminescence assay; type: cell-based
[2] = target: T1, cGMP-specific 3',5'-cyclic phosphodiesterase; assay: Inhibition of recombinant 6His-tagged PDE5A1 catalytic domain (unknown origin) expressed in Escherichia coli using TAMRA-cGMP or FAM-cAMP as substrate incubated for 1.5 hrs by IMAP-FP assay
[3] = target: T2, cAMP and cAMP-inhibited cGMP 3',5'-cyclic phosphodiesterase 10A (Homo sapiens, UniProt Q9Y233); assay: Inhibition of recombinant GST-tagged full length PDE10A2 (unknown origin) expressed in baculovirus infected Sf9 insect cells using FAM-cAMP as substrate incubated for 1.5 hrs by IMAP-FP assay
T2 sequence (Q9Y233 whole entry): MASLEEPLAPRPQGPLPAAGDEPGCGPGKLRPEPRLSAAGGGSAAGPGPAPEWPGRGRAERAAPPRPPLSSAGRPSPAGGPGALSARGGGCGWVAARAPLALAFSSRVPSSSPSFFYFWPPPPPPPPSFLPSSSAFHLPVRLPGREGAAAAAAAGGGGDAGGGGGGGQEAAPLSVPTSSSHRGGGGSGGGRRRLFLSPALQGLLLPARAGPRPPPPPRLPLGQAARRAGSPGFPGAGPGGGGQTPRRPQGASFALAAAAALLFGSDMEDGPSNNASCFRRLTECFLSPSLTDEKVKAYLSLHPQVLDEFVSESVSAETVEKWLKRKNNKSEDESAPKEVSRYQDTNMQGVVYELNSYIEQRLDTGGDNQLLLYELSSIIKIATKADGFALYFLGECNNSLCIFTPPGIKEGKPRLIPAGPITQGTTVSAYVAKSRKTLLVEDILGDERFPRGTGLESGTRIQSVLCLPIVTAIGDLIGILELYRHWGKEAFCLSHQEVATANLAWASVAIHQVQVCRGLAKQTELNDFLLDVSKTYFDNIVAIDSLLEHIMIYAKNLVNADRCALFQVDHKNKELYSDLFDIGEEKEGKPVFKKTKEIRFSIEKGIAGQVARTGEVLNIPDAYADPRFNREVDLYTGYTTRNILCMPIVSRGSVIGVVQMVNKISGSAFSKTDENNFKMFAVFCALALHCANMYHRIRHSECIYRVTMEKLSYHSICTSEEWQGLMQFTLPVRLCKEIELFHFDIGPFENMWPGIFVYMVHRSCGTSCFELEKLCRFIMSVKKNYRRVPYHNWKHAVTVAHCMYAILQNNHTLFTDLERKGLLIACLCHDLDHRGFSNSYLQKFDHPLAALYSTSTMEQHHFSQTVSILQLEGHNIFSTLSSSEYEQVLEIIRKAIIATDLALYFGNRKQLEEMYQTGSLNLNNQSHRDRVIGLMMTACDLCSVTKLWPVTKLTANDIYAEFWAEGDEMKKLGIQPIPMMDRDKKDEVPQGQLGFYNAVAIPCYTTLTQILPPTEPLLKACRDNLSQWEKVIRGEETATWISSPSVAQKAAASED
Procedure, shortened: (§1)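 PDE enzymes incubated with compound or vehicle and 50 nM TAMRA-cGMP or FAM-cAMP substrate for 1.5 h at 30 °C. Activity read by IMAP fluorescence polarization. IC50 from 10 concentrations, at least two replicates each, fitted by four-parameter logistic. Dose–response repeated at least twice; mean of at least two experiments.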

[4] = Toxicity in athymic nude-Foxn1nu mouse assessed as effect on spleen at 50 to 150 mg/kg, po bid for 28 days; type: organism-based; details: in vivo, 672 h, dose 50-150 mg/kg, time 28 day
[5] = Toxicity in athymic nude-Foxn1nu mouse assessed as effect on liver at 50 to 150 mg/kg, po bid for 28 days; type: organism-based; details: in vivo, 672 h, dose 50-150 mg/kg, time 28 day
[6] = target: Cone cGMP-specific 3',5'-cyclic phosphodiesterase subunit alpha' (Homo sapiens, UniProt P51160); assay: Inhibition of recombinant full length GST-tagged PDE6C (unknown origin) expressed in baculovirus infected Sf9 insect cells using TAMRA-cGMP as substrate incubated for 1.5 hrs by IMAP-FP assay; procedure, shortened: as §1
[7] = target: High affinity cGMP-specific 3',5'-cyclic phosphodiesterase 9A (Homo sapiens, UniProt O76083); assay: Inhibition of recombinant GST-tagged full length PDE9A2 (unknown origin) expressed in baculovirus infected Sf9 insect cells using substrate incubated for 1.5 hrs by IMAP-FP assay
High affinity cGMP-specific 3',5'-cyclic phosphodiesterase 9A, sequence (O76083 whole entry): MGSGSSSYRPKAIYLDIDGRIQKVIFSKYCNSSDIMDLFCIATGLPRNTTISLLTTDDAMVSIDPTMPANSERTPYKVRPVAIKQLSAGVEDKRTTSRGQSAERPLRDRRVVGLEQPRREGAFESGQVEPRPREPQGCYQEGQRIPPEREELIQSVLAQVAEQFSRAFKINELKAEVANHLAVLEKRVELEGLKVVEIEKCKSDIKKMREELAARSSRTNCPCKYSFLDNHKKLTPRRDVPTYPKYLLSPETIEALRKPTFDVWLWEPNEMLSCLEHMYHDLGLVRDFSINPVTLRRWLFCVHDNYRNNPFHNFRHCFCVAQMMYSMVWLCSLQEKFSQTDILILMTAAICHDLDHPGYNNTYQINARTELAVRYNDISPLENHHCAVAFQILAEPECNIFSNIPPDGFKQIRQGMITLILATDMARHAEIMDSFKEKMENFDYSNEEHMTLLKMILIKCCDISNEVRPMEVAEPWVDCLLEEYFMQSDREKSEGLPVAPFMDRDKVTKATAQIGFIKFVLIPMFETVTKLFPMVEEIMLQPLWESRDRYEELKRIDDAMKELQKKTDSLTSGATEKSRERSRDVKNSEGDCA

[8] = target: T3, cGMP-dependent 3',5'-cyclic phosphodiesterase (Homo sapiens, UniProt O00408); assay: Inhibition of recombinant full length GST-tagged PDE2A (unknown origin) expressed in baculovirus infected Sf9 insect cells using FAM-cAMP as substrate incubated for 1.5 hrs by IMAP-FP assay; procedure, shortened: as §1
T3 sequence (O00408 whole entry): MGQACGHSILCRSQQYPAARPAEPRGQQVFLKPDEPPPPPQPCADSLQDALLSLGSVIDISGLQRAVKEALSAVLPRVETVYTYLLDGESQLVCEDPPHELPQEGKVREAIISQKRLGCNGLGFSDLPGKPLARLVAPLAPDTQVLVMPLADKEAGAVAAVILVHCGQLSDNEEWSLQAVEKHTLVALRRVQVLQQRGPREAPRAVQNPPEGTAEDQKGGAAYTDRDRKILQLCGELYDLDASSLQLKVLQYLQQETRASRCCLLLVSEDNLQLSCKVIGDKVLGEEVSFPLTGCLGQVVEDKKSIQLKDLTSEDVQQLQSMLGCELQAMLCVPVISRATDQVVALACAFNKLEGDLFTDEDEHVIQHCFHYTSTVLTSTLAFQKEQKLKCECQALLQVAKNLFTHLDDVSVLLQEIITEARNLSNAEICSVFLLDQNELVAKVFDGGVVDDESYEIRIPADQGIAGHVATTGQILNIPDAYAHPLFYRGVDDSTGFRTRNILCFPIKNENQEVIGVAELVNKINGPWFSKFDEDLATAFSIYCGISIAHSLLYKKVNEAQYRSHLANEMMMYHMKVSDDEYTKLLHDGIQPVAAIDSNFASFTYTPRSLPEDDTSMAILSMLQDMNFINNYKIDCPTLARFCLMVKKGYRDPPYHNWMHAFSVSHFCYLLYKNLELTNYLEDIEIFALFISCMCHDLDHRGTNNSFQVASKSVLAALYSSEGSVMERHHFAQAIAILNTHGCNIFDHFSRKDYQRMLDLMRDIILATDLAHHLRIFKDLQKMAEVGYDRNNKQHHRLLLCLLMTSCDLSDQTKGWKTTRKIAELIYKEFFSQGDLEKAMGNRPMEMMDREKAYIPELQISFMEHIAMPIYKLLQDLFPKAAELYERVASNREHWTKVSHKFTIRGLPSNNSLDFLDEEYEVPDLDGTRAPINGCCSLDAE

[9] = target: High affinity 3',5'-cyclic-AMP phosphodiesterase 7A (Homo sapiens, UniProt Q13946); assay: Inhibition of recombinant GST-tagged PDE7A (122 to end residues) (unknown origin) expressed in baculovirus infected Sf9 insect cells using FAM-cAMP as substrate incubated for 1.5 hrs by IMAP-FP assay; procedure, shortened: as §1
[10] = organism: Homo sapiens; assay: (§2) Selectivity ratio of IC50 for recombinant GST-tagged full length PDE11A4 (unknown origin) expressed in baculovirus infected Sf9 insect cells to IC50 for recombinant full length GST-tagged PDE5A1 (unknown origin) expressed in baculovirus infected Sf9 insect cells using TAMRA-cGMP as substrate incubated for 1.5 hrs by IMAP-FP assay using TAMRA-cGMP as substrate incubated for 1.5 hrs by IMAP-FP assay
[11] = target: T4, Dual 3',5'-cyclic-AMP and -GMP phosphodiesterase 11A (Homo sapiens, UniProt Q9HCR9); assay: Inhibition of recombinant GST-tagged full length PDE11A4 (unknown origin) expressed in baculovirus infected Sf9 insect cells using TAMRA-cGMP as substrate incubated for 1.5 hrs by IMAP-FP assay; procedure, shortened: as §1
T4 sequence (Q9HCR9 whole entry): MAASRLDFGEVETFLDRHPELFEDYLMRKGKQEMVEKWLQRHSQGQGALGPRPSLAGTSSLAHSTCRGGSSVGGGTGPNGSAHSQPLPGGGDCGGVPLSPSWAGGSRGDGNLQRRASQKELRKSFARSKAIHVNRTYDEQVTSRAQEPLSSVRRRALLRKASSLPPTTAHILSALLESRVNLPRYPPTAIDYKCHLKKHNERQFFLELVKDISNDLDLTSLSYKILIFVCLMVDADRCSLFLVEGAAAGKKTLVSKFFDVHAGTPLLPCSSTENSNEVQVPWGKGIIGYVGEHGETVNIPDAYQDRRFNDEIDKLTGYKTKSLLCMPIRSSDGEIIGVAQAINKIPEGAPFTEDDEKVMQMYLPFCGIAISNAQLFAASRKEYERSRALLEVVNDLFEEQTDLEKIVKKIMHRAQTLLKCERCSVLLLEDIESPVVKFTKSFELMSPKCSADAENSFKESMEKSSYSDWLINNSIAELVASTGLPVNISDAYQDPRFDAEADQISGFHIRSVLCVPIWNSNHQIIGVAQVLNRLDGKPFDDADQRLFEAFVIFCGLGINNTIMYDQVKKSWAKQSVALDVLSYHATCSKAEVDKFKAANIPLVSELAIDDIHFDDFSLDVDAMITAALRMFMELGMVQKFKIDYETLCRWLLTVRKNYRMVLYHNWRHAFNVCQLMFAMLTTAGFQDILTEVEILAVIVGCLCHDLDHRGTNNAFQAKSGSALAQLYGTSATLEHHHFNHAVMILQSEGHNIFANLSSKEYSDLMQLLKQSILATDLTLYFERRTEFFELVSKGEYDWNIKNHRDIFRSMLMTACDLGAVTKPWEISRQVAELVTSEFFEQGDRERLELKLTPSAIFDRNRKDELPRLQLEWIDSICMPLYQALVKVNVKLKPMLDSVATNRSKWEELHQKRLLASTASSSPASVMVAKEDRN

[12] = Cmax in C57BL/6N mouse at 150 mg/kg, po administered as single dose measured up to 8 hrs by LC-MS/MS analysis; type: ADME, organism-based; design: route oral, dose 150 mg/kg, time <=8; details: in vivo
[13] = Tmax in C57BL/6N mouse at 150 mg/kg, po administered as single dose measured up to 8 hrs by LC-MS/MS analysis; type: ADME, organism-based; details: in vivo
[14] = target: High affinity cAMP-specific and IBMX-insensitive 3',5'-cyclic phosphodiesterase 8A (Homo sapiens, UniProt O60658); assay: Inhibition of recombinant GST-tagged full length PDE8A1 (unknown origin) expressed in baculovirus infected Sf9 insect cells using FAM-cAMP as substrate incubated for 1.5 hrs by IMAP-FP assay; procedure, shortened: as §1
High affinity cAMP-specific and IBMX-insensitive 3',5'-cyclic phosphodiesterase 8A, sequence (O60658 whole entry): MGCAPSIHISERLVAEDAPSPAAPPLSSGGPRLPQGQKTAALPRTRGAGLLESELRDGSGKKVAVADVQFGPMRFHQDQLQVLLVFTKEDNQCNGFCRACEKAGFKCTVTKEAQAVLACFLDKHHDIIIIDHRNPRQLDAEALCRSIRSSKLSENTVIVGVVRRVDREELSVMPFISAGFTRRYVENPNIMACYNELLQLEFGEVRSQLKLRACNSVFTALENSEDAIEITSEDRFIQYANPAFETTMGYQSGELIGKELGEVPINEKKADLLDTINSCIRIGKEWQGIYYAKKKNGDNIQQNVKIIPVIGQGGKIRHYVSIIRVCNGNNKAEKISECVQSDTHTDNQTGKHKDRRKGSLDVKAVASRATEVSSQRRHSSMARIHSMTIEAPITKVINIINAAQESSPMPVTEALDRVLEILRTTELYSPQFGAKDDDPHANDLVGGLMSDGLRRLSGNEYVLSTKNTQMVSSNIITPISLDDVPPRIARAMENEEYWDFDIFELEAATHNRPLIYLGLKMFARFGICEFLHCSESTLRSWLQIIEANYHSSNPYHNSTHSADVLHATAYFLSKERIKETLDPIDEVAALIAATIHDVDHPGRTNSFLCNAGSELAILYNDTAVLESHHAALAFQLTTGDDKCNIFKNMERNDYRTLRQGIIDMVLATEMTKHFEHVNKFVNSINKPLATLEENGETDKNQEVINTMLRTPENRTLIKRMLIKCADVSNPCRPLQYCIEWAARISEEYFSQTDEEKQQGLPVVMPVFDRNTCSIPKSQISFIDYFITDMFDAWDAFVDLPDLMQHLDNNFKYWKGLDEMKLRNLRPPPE

[15] = Toxicity in athymic nude-Foxn1nu mouse assessed as effect on kidney at 50 to 150 mg/kg, po bid for 28 days; type: organism-based; details: in vivo, 672 h, dose 50-150 mg/kg, time 28 day
[16] = human, microsomes, 1 h, 1 µM
[17] = target: T3, cGMP-dependent 3',5'-cyclic phosphodiesterase; assay: Inhibition of recombinant full length GST-tagged PDE2A (unknown origin) expressed in baculovirus infected Sf9 insect cells using TAMRA-cGMP as substrate incubated for 1.5 hrs by IMAP-FP assay; procedure, shortened: as §1
[18] = Toxicity in athymic nude-Foxn1nu mouse assessed as body weight gain at 50 to 150 mg/kg, po bid for 28 days; type: organism-based; details: in vivo, 672 h, dose 50-150 mg/kg, time 28 day
Procedure, shortened: (§3)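 Female athymic nude-Foxn1nu mice, 8–9 weeks, 18–24 g, n=4 per group. Oral gavage at 50, 100 or 150 mg/kg twice daily, or vehicle, for 28 days. Formulation ethanol/water/Maalox (7:3:90, v/v/v). Toxicity signs monitored daily. Body weight recorded daily in week 1, then twice weekly, as percent change from starting weight.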

[19] = target: cGMP-inhibited 3',5'-cyclic phosphodiesterase 3A (Homo sapiens, UniProt Q14432); assay: Inhibition of recombinant GST-tagged PDE3A (669 to end residues) (unknown origin) expressed in baculovirus infected Sf9 insect cells using FAM-cAMP as substrate incubated for 1.5 hrs by IMAP-FP assay; procedure, shortened: as §1
[20] = target: T2, cAMP and cAMP-inhibited cGMP 3',5'-cyclic phosphodiesterase 10A; assay: Inhibition of recombinant GST-tagged full length PDE10A2 (unknown origin) expressed in baculovirus infected Sf9 insect cells using TAMRA-cGMP as substrate incubated for 1.5 hrs by IMAP-FP assay; procedure, shortened: as §1
[21] = target: T4, Dual 3',5'-cyclic-AMP and -GMP phosphodiesterase 11A; assay: Inhibition of recombinant GST-tagged full length PDE11A4 (unknown origin) expressed in baculovirus infected Sf9 insect cells using FAM-cAMP as substrate incubated for 1.5 hrs by IMAP-FP assay; procedure, shortened: as §1
[22] = target: 3',5'-cyclic-AMP phosphodiesterase 4B (Homo sapiens, UniProt Q07343); assay: Inhibition of recombinant full length GST-tagged PDE4B2 (unknown origin) expressed in baculovirus infected Sf9 insect cells using FAM-cAMP as substrate incubated for 1.5 hrs by IMAP-FP assay; procedure, shortened: as §1
3',5'-cyclic-AMP phosphodiesterase 4B, sequence (Q07343 whole entry): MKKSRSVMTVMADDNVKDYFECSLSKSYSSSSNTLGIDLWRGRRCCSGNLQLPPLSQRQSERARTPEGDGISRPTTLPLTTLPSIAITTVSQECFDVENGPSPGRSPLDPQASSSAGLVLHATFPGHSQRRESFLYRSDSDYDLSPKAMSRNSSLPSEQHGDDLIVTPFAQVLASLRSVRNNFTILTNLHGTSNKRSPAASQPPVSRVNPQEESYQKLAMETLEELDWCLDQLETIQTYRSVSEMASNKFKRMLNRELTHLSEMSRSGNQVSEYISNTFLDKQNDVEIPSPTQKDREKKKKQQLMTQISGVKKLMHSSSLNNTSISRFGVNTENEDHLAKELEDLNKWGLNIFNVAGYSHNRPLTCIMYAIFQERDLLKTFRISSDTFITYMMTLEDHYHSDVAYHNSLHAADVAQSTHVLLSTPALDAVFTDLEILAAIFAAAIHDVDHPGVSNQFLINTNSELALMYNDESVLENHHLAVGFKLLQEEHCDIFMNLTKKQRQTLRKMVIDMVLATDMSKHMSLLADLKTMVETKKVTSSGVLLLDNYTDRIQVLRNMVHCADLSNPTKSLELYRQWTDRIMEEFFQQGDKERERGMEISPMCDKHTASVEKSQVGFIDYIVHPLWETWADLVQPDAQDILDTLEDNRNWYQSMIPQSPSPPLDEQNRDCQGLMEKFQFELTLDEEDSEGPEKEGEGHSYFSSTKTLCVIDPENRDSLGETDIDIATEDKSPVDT

[23] = Elimination rate constant in C57BL/6N mouse at 150 mg/kg, po administered as single dose measured up to 8 hrs by LC-MS/MS analysis; type: ADME, organism-based; details: in vivo
[24] = organism: Homo sapiens; assay: as §2, with “recombinant” for “recombinant GST-tagged”, “GST-tagged PDE6C” for “PDE11A4”
[25] = Observed volume of distribution in C57BL/6N mouse at 150 mg/kg, po administered as single dose measured up to 8 hrs by LC-MS/MS analysis; type: ADME, organism-based; details: in vivo
[26] = Toxicity in athymic nude-Foxn1nu mouse assessed as drug tolerance at 50 to 150 mg/kg, po bid for 28 days; type: organism-based; details: in vivo, 672 h, dose 50-150 mg/kg, time 28 day; procedure, shortened: as §3
[27] = Toxicity in athymic nude-Foxn1nu mouse at 50 to 150 mg/kg, po bid for 28 days; type: organism-based; details: in vivo, 672 h, dose 50-150 mg/kg, time 28 day; procedure, shortened: as §3

For COc1c(F)cc(C2CC(C(C)(C)C)=NN2c2ccc(C(=O)N3CCN(C)CC3)cc2)cc1F (configuration not stated), the EC50 [1] was 6.7 µM, the IC50 [2] was greater than 1000 nM and the IC50 [3] was greater than 10 µM. For the same molecule, the Activity [4] was “Non-Toxic”, the Activity [5] was “Non-Toxic” and the IC50 [6] was greater than 10 µM. The IC50 [7] was greater than 10 µM, the IC50 [8] was greater than 10 µM and the IC50 [9] was greater than 10 µM. For the same molecule, the Ratio IC50 [10] was greater than 10000, the IC50 [11] was greater than 10 µM and the Cmax [12] was 4000 ng/mL. The Tmax [13] was 2 h, the IC50 [14] was greater than 10 µM and the Activity [15] was “Non-Toxic”. The t1/2 [16] was 22 min, the IC50 [17] was greater than 10 µM and the Activity [18] was “Non-Toxic”. For the same molecule, the IC50 [19] was greater than 10 µM, the IC50 [20] was greater than 10 µM and the IC50 [21] was greater than 10 µM. For the same molecule, the IC50 [22] was greater than 10 µM, the k el at 8 h [23] was 8.33e-05 s⁻¹ and the Ratio IC50 [24] was greater than 10000. The Vd [25] was 625 mL, the Activity [26] was “Non-Toxic” and the Activity [27] was “Non-Toxic”.
